Laboratory results: ChEMBL document CHEMBL3739330, “Phenolic group on A-ring is key for dracoflavan B as a selective noncompetitive inhibitor of α-amylase” (Bioorg Med Chem, 2015)
Activity calls are given as the source filed them. The rule behind the calls is not given here.

Legend:
Rattus norvegicus [1] = species: Rattus norvegicus; experiment: Inhibition of rat intestine alpha-glucosidase assessed as starch digestion by turbidity assay
[2] = molecular target: T1, Pancreatic alpha-amylase (Sus scrofa) (UniProt P00690); experiment: Inhibition of porcine pancreatic alpha-amylase assessed as starch digestion up to 370 uM up to 120 mins by turbidity assay
T1 sequence (whole entry): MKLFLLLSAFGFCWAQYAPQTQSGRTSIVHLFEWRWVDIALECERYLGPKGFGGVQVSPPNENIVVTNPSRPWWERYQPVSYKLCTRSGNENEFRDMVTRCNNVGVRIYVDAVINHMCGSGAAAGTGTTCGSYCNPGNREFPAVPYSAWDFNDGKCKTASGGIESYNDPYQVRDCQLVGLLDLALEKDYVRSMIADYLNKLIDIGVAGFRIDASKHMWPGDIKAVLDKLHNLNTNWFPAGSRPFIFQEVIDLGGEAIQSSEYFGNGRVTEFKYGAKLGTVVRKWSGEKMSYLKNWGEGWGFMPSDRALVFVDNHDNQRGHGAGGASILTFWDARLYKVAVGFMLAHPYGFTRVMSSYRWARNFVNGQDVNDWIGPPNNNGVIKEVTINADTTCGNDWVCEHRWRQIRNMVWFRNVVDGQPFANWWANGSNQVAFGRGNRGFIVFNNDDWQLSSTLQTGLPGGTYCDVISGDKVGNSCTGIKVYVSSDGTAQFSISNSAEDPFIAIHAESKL

Pancreatic alpha-amylase [3] = molecular target: T2, Pancreatic alpha-amylase (Sus scrofa, UniProt P00690); experiment: Inhibition of porcine pancreatic alpha-amylase assessed as starch digestion up to 120 mins by turbidity assay
T2 sequence (P00690 whole entry): T1 sequence (whole entry)

Rattus norvegicus [4] = species: Rattus norvegicus; experiment: Inhibition of rat intestine alpha-glucosidase assessed as starch digestion up to 370 uM up to 120 mins by turbidity assay
Pancreatic alpha-amylase [5] = molecular target: T2, Pancreatic alpha-amylase; experiment: Non-competitive inhibition of porcine pancreatic alpha-amylase by Lineweaver-Burk plot analysis
Method in brief: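 Corn starch substrate 0.25–1 mg/mL, inhibitor at 11, 18 and 22 µM. Inhibitor (dissolved in methanol, diluted in 0.1 M sodium phosphate pH 6.9) preincubated with starch at 37 °C for 15 min. Enzyme then added and reaction stopped at 5 min with DNSA reagent. Boiled 5 min and absorbance read at 540 nm. Initial velocity taken from reducing sugar released. Mode assigned by Michaelis–Menten and Lineweaver–Burk analysis, with a buffer-only control.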

Alpha-amylase = Alpha-amylase (Bacillus subtilis (strain 168), UniProt P00691); experiment: Inhibition of Bacillus subtilis alpha-amylase
Chain of Alpha-amylase (P00691 whole entry): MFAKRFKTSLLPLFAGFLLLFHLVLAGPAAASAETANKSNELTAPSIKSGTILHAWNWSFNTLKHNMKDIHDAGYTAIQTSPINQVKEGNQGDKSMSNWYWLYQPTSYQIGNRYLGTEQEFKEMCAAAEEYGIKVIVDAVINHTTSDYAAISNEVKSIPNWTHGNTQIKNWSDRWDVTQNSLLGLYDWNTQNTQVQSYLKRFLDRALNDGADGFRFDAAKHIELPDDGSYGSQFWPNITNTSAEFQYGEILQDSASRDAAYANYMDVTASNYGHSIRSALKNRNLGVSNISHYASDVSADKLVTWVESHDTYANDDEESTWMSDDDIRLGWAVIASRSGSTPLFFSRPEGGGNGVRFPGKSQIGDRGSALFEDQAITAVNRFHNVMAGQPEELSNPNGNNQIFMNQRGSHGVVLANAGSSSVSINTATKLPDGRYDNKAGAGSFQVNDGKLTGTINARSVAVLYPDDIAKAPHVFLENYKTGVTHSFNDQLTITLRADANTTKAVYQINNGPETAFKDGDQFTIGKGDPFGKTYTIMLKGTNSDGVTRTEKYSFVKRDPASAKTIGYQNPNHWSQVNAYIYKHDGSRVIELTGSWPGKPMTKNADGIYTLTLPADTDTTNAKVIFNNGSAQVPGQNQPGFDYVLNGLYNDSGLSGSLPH

Aspergillus oryzae = experiment: Inhibition of Aspergillus oryzae alpha-amylase

| Compound | inhibition [2] | IC50 (Pancreatic alpha-amylase [3]) [µM] | also measured |
| --- | --- | --- | --- |
| C[C@@H]1O[C@@H](O[C@@H]2[C@@H](O)[C@H](O)[C@H](O[C@H]3[C@H](O)[C@@H](O)C(O)O[C@@H]3CO)O[C@H]2CO)[C@@H](O)[C@H](O)[C@H]1N[C@H]1C=C(CO)[C@@H](O)[C@H](O)[C@H]1O (some centres undefined) | – | – | inhibition (Rattus norvegicus [1]): Active |
| COc1cc2c(c3c1CC[C@@H](c1ccccc1)O3)[C@H]1c3c(cc(OC(C)=O)c(C)c3OC)O[C@@](c3ccccc3)(O2)[C@@H]1O | inactive | – | – |
| COc1cc2c(c3c1CC[C@@H](c1ccccc1)O3)[C@H]1c3c(cc(O)c(C)c3OC)O[C@@](c3ccccc3)(O2)[C@@H]1O | – | 23 | – |
| Oc1cc(O)c2c(c1)O[C@@]1(c3ccc(O)c(O)c3)Oc3cc(O)c4c(c3[C@@H]2[C@H]1O)O[C@H](c1ccc(O)c(O)c1)[C@H](O)C4 | inactive | – | – |
| COc1cc2c(c3c1CC[C@@H](c1ccccc1)O3)[C@H]1c3c(cc(OC(=O)c4cc(OC(C)=O)c(OC(C)=O)c(OC(C)=O)c4)c(C)c3OC)O[C@@](c3ccccc3)(O2)[C@@H]1O | inactive | – | – |
| COc1cc2c(c3c1CC[C@@H](c1ccccc1)O3)[C@H]1c3c(cc(OC(=O)c4ccccc4)c(C)c3OC)O[C@@](c3ccccc3)(O2)[C@@H]1O | inactive | – | – |
| COc1cc2c(c3c1CC[C@@H](c1ccccc1)O3)[C@H]1c3c(cc(OC(=O)c4cc(O)c(O)c(O)c4)c(C)c3OC)O[C@@](c3ccccc3)(O2)[C@@H]1O | – | 12 | – |
| COc1cc2c(c3c1CC[C@@H](c1ccccc1)O3)[C@H]1c3c(cc(O)c(C)c3OC)O[C@@](c3ccccc3)(O2)[C@@H]1O (mixture of isomers) | Active | – | inhibition (Rattus norvegicus [4]): inactive |
| COc1cc2c(c3c1CC[C@@H](c1ccccc1)O3)[C@@H]1c3c(cc(O)c(C)c3OC)O[C@](c3ccccc3)(O2)[C@H]1O | – | 27 | Ki (Pancreatic alpha-amylase [5]): 11.7 µM; IC50 (Alpha-amylase): 42 µM; inhibition (Aspergillus oryzae): inactive |
| COc1cc2c(c3c1CC[C@@H](c1ccccc1)O3)[C@H]1c3c(cc(OS(=O)(=O)O)c(C)c3OC)O[C@@](c3ccccc3)(O2)[C@@H]1O | inactive | – | – |
